Assay results taken from ChEMBL document CHEMBL5678806, “NMS-P937, an orally available, specific small-molecule polo-like kinase 1 inhibitor with antitumor activity in solid and hematologic malignancies” (Mol Cancer Ther, 2012).
Activity calls are given as the source filed them. No cut-off for these calls is given here.

Assays:
A2780 [1] = assay: Induction of cell cycle arrest in human A2780 cells assessed as accumulation of cells in G2/M phase by measuring NPM phosphorylation on Thr199 incubated for 24 hrs by Western blotting analysis; assay type: functional, cell-based; conditions: dose 0.02-0.2 µmol/L
Procedure, shortened: (§1)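 A2780 ovarian carcinoma cells treated 24 h with a range of concentrations, with DMSO and nocodazole controls. 20 µg protein extract separated by SDS-PAGE and immunoblotted with chemiluminescent detection. Probed for total and phospho-Thr210 PLK1, phospho-Ser10 histone H3, phospho-Thr199 NPM and phospho-Tyr15 CDK1. Total NPM, tubulin and total CDK1 served as loading controls.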

[2] = molecular target: Serine/threonine-protein kinase PLK1 (Homo sapiens) (UniProt P53350); assay: Inhibition of PLK1 in human A2780 cells assessed as increased Histone H3 phosphorylation on Ser10 by Western blotting analysis; assay type: cell-based
A2780 [3] = assay: Induction of cell cycle arrest in human A2780 cells assessed as accumulation of cells in G2/M phase by measuring Histone H3 phosphorylation on Ser10 incubated for 24 hrs by Western blotting analysis; assay type: functional, cell-based; conditions: dose 0.02-0.2 µmol/L; procedure, shortened: as §1
A2780 [4] = assay: Induction of cell cycle arrest in human A2780 cells assessed as accumulation of cells in G2/M phase by measuring upregulated PLK1 expression incubated for 24 hrs by Western blotting analysis; assay type: functional, cell-based; conditions: dose 0.02-0.2 µmol/L; procedure, shortened: as §1
[5] = molecular target: Serine/threonine-protein kinase PLK1 (Homo sapiens) (UniProt P53350); assay: Inhibition of PLK1 in human A2780 cells assessed as decreased TCTP phosphorylation on Ser46 by Western blotting analysis; conditions: time 1.0 hrs
[6] = molecular target: Serine/threonine-protein kinase PLK1 (Homo sapiens) (UniProt P53350); assay: Inhibition of PLK1 in human A2780 cells assessed as increased NPM phosphorylation on Thr199 by Western blotting analysis; assay type: cell-based
A2780 [7] = assay: Induction of cell cycle arrest in human A2780 cells assessed as accumulation of cells in G2/M phase by measuring CDK1 phosphorylation on Tyr15 incubated for 24 hrs by Western blotting analysis; assay type: functional, cell-based; conditions: dose 0.02-0.2 µmol/L; procedure, shortened: as §1
A2780 [8] = assay: Induction of cell cycle arrest in human A2780 cells assessed as accumulation of cells in G2/M phase by measuring PLK1 phosphorylation on Thr210 incubated for 24 hrs by Western blotting analysis; assay type: functional, cell-based; conditions: dose 0.02-0.2 µmol/L; procedure, shortened: as §1
[9] = Antitumor activity against human Acute myeloid leukemic cell xenografted in nu/nu mouse assessed as increase in median survival time at 75 mg/kg, iv administered for 5 days and measured after 7 days (reference value: 34 days); assay type: functional, Leukemia cell; conditions: time 5 day
[10] = Antitumor activity against human Acute myeloid leukemic cell xenografted in nu/nu mouse assessed as increase in median survival time at 75 mg/kg, iv administered for 5 days and measured after 7 days in presence of NMS-P937 (reference value: 34 days); assay type: functional, Leukemia cell; conditions: time 5 day
HT-29 = assay: Antitumor activity against human HT-29 cells xenografted in nu/nu mouse assessed as tumor growth inhibition at 45 mg/kg, iv administered for 4 days relative to control; assay type: functional; conditions: HT-29, 96 h, time 4 day, read-out: TGI

Chain of Serine/threonine-protein kinase PLK1 (Homo sapiens) (P53350 whole entry): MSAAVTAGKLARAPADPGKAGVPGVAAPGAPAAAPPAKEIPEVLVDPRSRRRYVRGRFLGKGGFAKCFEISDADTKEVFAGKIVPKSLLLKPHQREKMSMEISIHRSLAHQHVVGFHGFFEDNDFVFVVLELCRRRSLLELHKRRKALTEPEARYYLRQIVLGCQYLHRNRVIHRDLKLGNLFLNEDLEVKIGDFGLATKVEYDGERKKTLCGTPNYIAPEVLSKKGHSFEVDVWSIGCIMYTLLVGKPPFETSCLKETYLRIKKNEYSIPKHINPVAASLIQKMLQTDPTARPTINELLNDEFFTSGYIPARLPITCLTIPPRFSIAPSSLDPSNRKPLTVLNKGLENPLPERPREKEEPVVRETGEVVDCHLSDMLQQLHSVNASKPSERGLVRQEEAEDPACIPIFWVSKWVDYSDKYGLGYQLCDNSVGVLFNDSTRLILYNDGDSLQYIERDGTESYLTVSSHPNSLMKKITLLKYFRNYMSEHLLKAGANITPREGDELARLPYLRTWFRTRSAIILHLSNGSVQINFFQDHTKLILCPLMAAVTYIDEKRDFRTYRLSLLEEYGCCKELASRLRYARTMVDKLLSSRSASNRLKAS

| inhibition [2] | inhibition [5] | inhibition [6] | Structure (SMILES) | Activity (A2780 [1]) | Activity (A2780 [3]) | Activity (A2780 [4]) | Activity (A2780 [7]) | Activity (A2780 [8]) | Time [9] [days] | Time [10] [days] | inhibition in vivo at 45 mg/kg (HT-29) [%] |
| --- | --- | --- | --- | --- | --- | --- | --- | --- | --- | --- | --- |
| Active | Active | Active | COC(=O)Nc1nc2cc(C(=O)c3cccs3)ccc2[nH]1 | Active | Active | Active | Active | Active | – | – | – |
| – | – | – | CCc1c2c(nc3ccc(OC(=O)N4CCC(N5CCCCC5)CC4)cc13)-c1cc3c(c(=O)n1C2)COC(=O)[C@]3(O)CC [IRINOTECAN] | – | – | – | – | – | 67 | 79 | 64 |
